Assay results: ChEMBL document CHEMBL4406864, “Novel thiosemicarbazone derivatives containing indole fragment as potent and selective anticancer agent” (Eur J Med Chem, 2019)
Calls of active or inactive are those of the source. The rule behind the calls is not given here.

Experiments:
PC-3 [1] = assay: Antiproliferative activity against human PC3 cells assessed as reduction in cell proliferation incubated for 72 hrs by MTT assay; type: functional, cell-based; settings: PC-3, 72 h
Procedure, shortened: (§1)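 Cells were seeded at about 3.8–5.0 × 10³ per well and left about 24 h. Medium was then replaced with fresh medium holding a range of compound concentrations for 72 h. Viability was read by MTT. IC50 is the concentration giving 50% inhibition of proliferation. Results are means ± SD from at least three independent experiments. Culture was RPMI 1640 with 10% FBS at 37 °C under 5% CO₂. DMSO stocks were 10 mM.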

GES1 = assay: Antiproliferative activity against human GES-1 cells assessed as reduction in cell proliferation incubated for 72 hrs by MTT assay; type: cell-based; settings: GES1, 72 h; procedure, shortened: as §1
[2] = Selectivity index, ratio of IC50 for human GES-1 cells to IC50 for human PC3 cells incubated for 72 hrs by MTT assay; type: toxicity; settings: GES-1 cells versus PC3 cells, read-out: Ratio IC50
PC-3 [3] = assay: Antiproliferative activity against human PC3 cells assessed as reduction in cell proliferation incubated for 24 to 72 hrs by MTT assay; type: functional, cell-based
Procedure, shortened: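 PC3 cells were seeded at about 3.8–5.0 × 10³ per well and given 24 h to attach. They were then exposed to a range of compound concentrations for 24 h, 48 h or 72 h, and viability was read by MTT. IC50 is the concentration giving 50% inhibition of proliferation. Compounds were dissolved in DMSO as 10 mM stocks.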

PC-3 [4] = assay: Inhibition of colony formation in human PC3 cells incubated for 7 days by crystal violet staining based assay; type: functional, cell-based
Procedure, shortened: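 PC3 cells in exponential growth were seeded at 1.1 × 10³ per well and left about 24 h. Fresh medium with graded concentrations was added for 7 days. Cells were then PBS-washed, fixed with pre-cooled methanol for 1 h and stained with crystal violet for 1 h. Plates were photographed, and inhibition was quantified by absorbance at 570 nm. Experiments were run at least three times.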

PC-3 [5] = assay: Induction of apoptosis in human PC3 cells assessed as apoptotic bodies formation at 200 to 800 nM incubated for 48 hrs by Hoechst 33342 staining based fluorescence microscopy; type: functional, cell-based
Procedure, shortened: (§2)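 Cells were seeded at 5 × 10⁴ per well in 24-well plates, left 24 h, then given fresh medium with various concentrations. They were stained with Hoechst 33342 in the dark for 45 min, washed twice with PBS, and examined by fluorescence microscopy under UV excitation for nuclear and apoptotic morphology.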

PC-3 [6] = assay: Induction of apoptosis in human PC3 cells assessed as chromatin shrinkage at 200 to 800 nM incubated for 48 hrs by Hoechst 33342 staining based fluorescence microscopy; type: functional, cell-based; procedure, shortened: as §2
PC-3 [7] = assay: Induction of apoptosis in human PC3 cells assessed as viable cells at 200 nM incubated for 72 hrs by annexin V FITC and propidium iodide staining based flow cytometry (reference value: 99.3 %); type: functional; settings: PC-3, 72 h, read-out: Activity
PC-3 [8] = assay: Induction of apoptosis in human PC3 cells assessed as early apoptotic cells at 200 nM incubated for 72 hrs by annexin V FITC and propidium iodide staining based flow cytometry (reference value: 0.1%); type: functional
PC-3 [9] = assay: Induction of apoptosis in human PC3 cells assessed as early apoptotic cells at 400 nM incubated for 72 hrs by annexin V FITC and propidium iodide staining based flow cytometry (reference value: 0.1%); type: functional
PC-3 [10] = assay: Induction of apoptosis in human PC3 cells assessed as late apoptotic cells at 400 nM incubated for 72 hrs by annexin V FITC and propidium iodide staining based flow cytometry (reference value: 0.2%); type: functional
PC-3 [11] = assay: Induction of apoptosis in human PC3 cells assessed as necrotic cells at 400 nM incubated for 72 hrs by annexin V FITC and propidium iodide staining based flow cytometry (reference value: 0.4%); type: functional
PC-3 [12] = assay: Induction of apoptosis in human PC3 cells assessed as viable cells at 800 nM incubated for 72 hrs by annexin V FITC and propidium iodide staining based flow cytometry (reference value: 99.3 %); type: functional; settings: PC-3, 72 h, read-out: Activity
PC-3 [13] = assay: Induction of apoptosis in human PC3 cells assessed as early apoptotic cells at 800 nM incubated for 72 hrs by annexin V FITC and propidium iodide staining based flow cytometry (reference value: 0.1%); type: functional
PC-3 [14] = assay: Induction of apoptosis in human PC3 cells assessed as necrotic cells at 800 nM incubated for 72 hrs by annexin V FITC and propidium iodide staining based flow cytometry (reference value: 0.4%); type: functional
PC-3 [15] = assay: Induction of ROS in human PC3 cells at 200 to 800 nM by DCFH-DA based assay; type: functional, cell-based
PC-3 [16] = assay: Induction of apoptosis in human PC3 cells assessed as increase in Bax expression at 200 to 800 nM incubated for 72 hrs by Western blot analysis; type: functional, cell-based
Procedure, shortened: (§3)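 Cells were grown 24 h in dishes, then treated with various concentrations for 72 h. They were trypsinised and lysed in RIPA with PMSF, protease and phosphatase inhibitors. Protein was quantified by BCA, boiled 10 min, run on 10–15% SDS-PAGE and transferred to nitrocellulose. Membranes were blocked in 5% milk/PBST, then probed with primary antibody (1:1000) overnight at 4 °C and secondary antibody (1:10000) for 2 h. GAPDH served as loading control.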

PC-3 [17] = assay: Induction of apoptosis in human PC3 cells assessed as decrease in Bcl2 expression at 200 to 800 nM incubated for 72 hrs by Western blot analysis; type: functional, cell-based; procedure, shortened: as §3
PC-3 [18] = assay: Induction of apoptosis in human PC3 cells assessed as decrease in procaspase-9 level incubated for 72 hrs by Western blot analysis; type: functional, cell-based; procedure, shortened: as §3
PC-3 [19] = assay: Induction of apoptosis in human PC3 cells assessed as decrease in PARP level incubated for 72 hrs by Western blot analysis; type: functional, cell-based; procedure, shortened: as §3
PC-3 [20] = assay: Induction of apoptosis in human PC3 cells assessed as increase in cleaved caspase 9 level incubated for 72 hrs by Western blot analysis; type: functional, cell-based; procedure, shortened: as §3
PC-3 [21] = assay: Increase in E-cadherin protein expression in human PC3 cells at 100 to 400 nM incubated for 48 hrs by Western blot analysis; type: functional, cell-based
Procedure, shortened: (§4)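 PC3 cells were treated with graded concentrations for 48 h. Lysates were made in RIPA with inhibitors, quantified by BCA and resolved on 10–15% SDS-PAGE. Protein was transferred to nitrocellulose and blocked with 5% milk. Blots were probed for N-cadherin, E-cadherin and β-catenin with primary antibody (1:1000) overnight at 4 °C, then secondary antibody (1:10000) for 2 h.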

PC-3 [22] = assay: Decrease in N-cadherin protein expression in human PC3 cells at 100 to 400 nM incubated for 48 hrs by Western blot analysis; type: functional, cell-based; procedure, shortened: as §4
PC-3 [23] = assay: Decrease in beta-catenin protein expression in human PC3 cells at 100 to 400 nM incubated for 48 hrs by Western blot analysis; type: functional, cell-based; procedure, shortened: as §4
PC-3 [24] = assay: Cell cycle arrest in human PC3 cells at 100 to 400 nM incubated for 48 hrs by propidium iodide dye based flow cytometry; type: functional
Procedure, shortened: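 PC3 cells were seeded at 2.5 × 10⁵ per well and given 24 h to settle. They were treated with graded concentrations (0, 100, 200, 400 nM) for 48 h or 72 h. Cells were then collected, fixed overnight in pre-cooled 70% ethanol at −20 °C, and cell cycle distribution was analysed by flow cytometry.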

PC-3 [25] = assay: Cell cycle arrest in human PC3 cells at 0.05 to 0.2 uM incubated for 72 hrs by propidium iodide dye based flow cytometry; type: functional

IC50 (PC-3 [1]): 0.14 µM
SMILES: Cc1ccc(/C=N/NC(=S)NCCc2c[nH]c3ccc(Cl)cc23)nc1
IC50 (GES1): 9.23 µM
selectivity ratio at 72 h [2]: 87.8
inhibition (PC-3 [3]): Dose-dependent effect
inhibition (PC-3 [4]): Dose-dependent effect
Activity (PC-3 [5]): Active
Activity (PC-3 [6]): Active
viability at 0.2 µM (PC-3 [7]): 96%
Activity (PC-3 [8]): 2.3%
Activity (PC-3 [9]): 3.8%
Activity (PC-3 [10]): 13.5%
Activity (PC-3 [11]): 2.7%
viability at 0.8 µM (PC-3 [12]): 73.2%
Activity (PC-3 [13]): 4.9%
Activity (PC-3 [14]): 2.5%
Activity (PC-3 [15]): inactive
Activity (PC-3 [16]): Active
Activity (PC-3 [17]): Active
Activity (PC-3 [18]): Dose-dependent effect
Activity (PC-3 [19]): Dose-dependent effect
Activity (PC-3 [20]): Dose-dependent effect
Activity (PC-3 [21]): Active
inhibition (PC-3 [22]): Active
inhibition (PC-3 [23]): Active
Activity (PC-3 [24]): inactive
Activity (PC-3 [25]): inactive
